Hits are enriched below; roughly 3.7% of the tested compounds scored in any of these assays.
KCNQ1 act: potentiates or activates the human KCNQ1 potassium channel; B-score at 10 µM; 310,000 tested, 0.35% active; CHO-K1 KCNQ1, thallium flux FluxOR fluorescence; hits give high values; P51787; AID 2648;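 active = fluorescence ratio B-score, a plate-corrected score, at least three library SD, with initial intensity B-score within 5 SD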
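System: CHO-K1 cells stably expressing KCNQ1 / Medium: assay buffer for compound exposure, DMSO matched across wells / Reagent: thallium- and potassium-containing depolarizing buffer / Compound: one concentration, matched DMSO / Incubation: 20 min compound pretreatment at room temperature / Measured by: kinetic FluxOR fluorescence, 10 s baseline plus 110 s post-stimulus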
KCNK3 block: human KCNK3 channel inhibition, primary screen; B-score at 10 µM; O14649; CHO-KCNK3 thallium flux, FluxOR fluorescence; hits give low values; 340,000 tested, 0.84% active; AID 602410;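 active = B-score under library mean minus 4 SD, starting fluorescence ratio at most library mean plus 5 SD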;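 note: more negative B-score means stronger inhibition of thallium flux through KCNK3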
KCNQ1 block: inhibitors of human KCNQ1 potassium channel; B-score at 10 µM; 310,000 tested, 1.3% active; AID 2642; CHO-K1 KCNQ1, FluxOR thallium flux fluorescence; hits give high values; P51787;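 active = compounds whose thallium flux B-score, printed positive for inhibition, exceeds three library SD while starting fluorescence stays within three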;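 note: channel opened by potassium depolarization with thallium stimulus after 20 min compound exposure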
KCNK9 inh: inhibitors of human KCNK9 two-pore domain potassium channel. HEK293 KCNK9, FluxOR thallium flux fluorescence; hits give low values. AID 488922. B-score at 10 µM. 310,000 tested, 1.2% active. Q9NPC2;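 active = ratio B-score over 3 SD below the library mean, with starting fluorescence within 5 SD of its mean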;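 note: negative B-score means less thallium flux so channel inhibition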
hERG rescue: shields human hERG channel from block by proarrhythmic agents; Q12809; CHO-hERG, FluxOR thallium flux, dofetilide IC70 present; activation (rescue from dofetilide block), less the hit threshold, % at 10 µM; 310,000 tested, 0.51% active; AID 1511;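 active = activation above the mean of controls blocked by dofetilide plus 5 SD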;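 note: thallium influx through hERG after potassium depolarization seen as dye fluorescence rise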
Kir21 inh: inhibitors of mouse Kir2.1 inward-rectifier potassium channel. P35561. HEK293-Kir2.1, FluxOR thallium flux fluorescence; hits give low values. B-score at 10 µM. 310,000 tested, 0.85% active. AID 1672;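 active = fluorescence ratio B-score at or below minus 3 SD of library scores, with starting-brightness B-score within 2 SD, cut at about -4.2 in these data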;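 note: channel flux triggered by added potassium and thallium sulfate stimulus; B-score of peak minus minimum fluorescence over baseline after thallium stimulus; more negative B-score means stronger Kir2.1 block with less thallium influx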
Active calls of the source: *.

Cc1ccc(NS(=O)(=O)c2ccc(OCC(=O)NCc3ccccn3)cc2)cc1 was read as KCNQ1 act inactive, KCNK3 block inactive, KCNQ1 block inactive, KCNK9 inh inactive, hERG rescue -10 and Kir21 inh -0.29.
For Cc1[nH]c(=S)sc1Cc1ccc(F)cc1 the results were KCNQ1 act 9*, KCNK3 block inactive, KCNQ1 block inactive, KCNK9 inh inactive, hERG rescue 2 and Kir21 inh 0.86.
For O=S(=O)(Nc1cccc(CCc2ccccn2)c1)c1ccc(Cl)cc1 the results were KCNQ1 act inactive, KCNK3 block inactive, KCNQ1 block inactive, KCNK9 inh inactive, hERG rescue -12 and Kir21 inh -9.2*.
Clc1ccc2c(c1)C(C1=NCCN1)c1ccccc1CS2 (configuration not stated) was read as KCNQ1 act inactive, KCNK3 block inactive, KCNQ1 block inactive, KCNK9 inh inactive, hERG rescue -5 and Kir21 inh 2.3.
For CN(C)c1ccc(N=Nc2ccccc2C(=O)OCC(=O)Nc2ccccc2C(F)(F)F)cc1 the results were KCNQ1 act inactive, KCNK3 block inactive, KCNQ1 block 6*, KCNK9 inh inactive, hERG rescue -12 and Kir21 inh -0.04.
For COc1ccc(Cl)cc1C(=O)NNC(=O)COC(=O)CC(NC(C)=O)c1ccccc1 (configuration not stated) the results were KCNQ1 act inactive, KCNK3 block inactive, KCNQ1 block inactive, KCNK9 inh inactive, hERG rescue -18 and Kir21 inh -1.5.
`O=C(NC1=NCCS1)c1ccc([N+](=O)[O-])cc1Cl` gave KCNQ1 act inactive, KCNK3 block inactive, KCNQ1 block inactive, KCNK9 inh inactive, hERG rescue -7 and Kir21 inh 0.73.
CN(CC(=O)Nc1cccc(F)c1)CC(=O)Nc1ccccc1[N+](=O)[O-] was read as KCNQ1 act inactive, KCNK3 block inactive, KCNQ1 block inactive, KCNK9 inh inactive, hERG rescue -14 and Kir21 inh -1.5.
For O=C(c1cn(-c2ccccc2)nc1-c1cccnc1)N1CCN(S(=O)(=O)c2cccc(F)c2)CC1 the results were KCNK3 block inactive.
`Cc1ccc(COC(=O)c2cccc(S(=O)(=O)N3CCCCC3)c2)cc1` gave KCNK3 block -11*.
For Cc1nn(-c2cc(N3CCCCCC3)ccc2[N+](=O)[O-])c(=O)c2ccccc12 the results were KCNQ1 act inactive, KCNK3 block inactive, KCNQ1 block inactive, KCNK9 inh inactive, hERG rescue -5 and Kir21 inh 1.5.
For CCC(C(=O)c1ccc(O)cc1)c1ccccc1 (configuration not stated) the results were KCNQ1 act inactive, KCNK3 block inactive, KCNQ1 block inactive, KCNK9 inh inactive, hERG rescue -5 and Kir21 inh -5*.
For CCCN(CCC)CCNC(=O)c1cc2c(-c3ccccc3F)nn(C)c2s1 the results were KCNQ1 act inactive, KCNK3 block inactive, KCNQ1 block inactive, KCNK9 inh inactive, hERG rescue -4 and Kir21 inh -0.65.
`O=C(c1ccc(Cl)cc1)N1CCCOC1` gave KCNQ1 act inactive, KCNK3 block inactive, KCNQ1 block inactive, KCNK9 inh inactive, hERG rescue 7.0* and Kir21 inh -0.27.
For C=CCc1cc(Cl)ccc1OCCOCCNCCOC the results were KCNQ1 act inactive, KCNK3 block inactive, KCNQ1 block inactive, KCNK9 inh inactive, hERG rescue -5 and Kir21 inh -5.9*.
For O=c1[nH]sc2ccccc12 the results were KCNQ1 act 13*, KCNK3 block inactive, KCNQ1 block inactive, KCNK9 inh inactive, hERG rescue -8 and Kir21 inh -3.1.
For CCCC(=O)c1ccc(O)cc1O the results were KCNQ1 act inactive, KCNK3 block inactive, KCNQ1 block inactive, KCNK9 inh inactive, hERG rescue -9 and Kir21 inh 0.81.
`Cc1ccc(S(=O)(=O)N(Cc2n[nH]c(=S)n2-c2ccccc2)c2ccccc2)cc1` gave KCNQ1 act inactive, KCNK3 block inactive, KCNQ1 block inactive, KCNK9 inh inactive, hERG rescue -15 and Kir21 inh -0.4.
O=C(Nn1cnnc1)c1ccc(Cl)cc1 was read as KCNQ1 act inactive, KCNK3 block inactive, KCNQ1 block inactive, KCNK9 inh inactive, hERG rescue -5 and Kir21 inh -0.02.
For CCCC(=O)NC(Nc1ccccc1F)C(Cl)(Cl)Cl (configuration not stated) the results were KCNQ1 act inactive, KCNQ1 block inactive, KCNK9 inh inactive, hERG rescue -10 and Kir21 inh -8.1*.
`COC1=CC(=O)C(O)=C(CCCCCCC/C=C/CCCCCCCC2=C(O)C(=O)C=C(OC)C2=O)C1=O` gave KCNQ1 act inactive, KCNK3 block inactive, KCNQ1 block 10*, KCNK9 inh inactive, hERG rescue -6 and Kir21 inh -3.1.
For CCc1ccn2cc(-c3ccc4c(c3)OCO4)nc2c1 the results were KCNQ1 act inactive, KCNK3 block inactive, KCNQ1 block inactive, KCNK9 inh -7.3*, hERG rescue -7 and Kir21 inh 1.9.
For N#CC1=C(N)NC(SCC(=O)Nc2ccccc2)=C(C#N)C12CCCC2 the results were KCNQ1 act inactive, KCNK3 block inactive, KCNQ1 block 10*, KCNK9 inh inactive, hERG rescue -15 and Kir21 inh 1.1.
Screening COC(=O)C(Cc1ccccc1)NC(=O)CNS(=O)(=O)c1ccc(Br)cc1 (configuration not stated) returned KCNQ1 act inactive, KCNK3 block inactive, KCNQ1 block inactive, KCNK9 inh inactive, hERG rescue -6 and Kir21 inh -0.42.
`C=CCn1c(=S)[nH]c2scc(-c3ccc(C)o3)c2c1=O` gave KCNQ1 act 99*, KCNK3 block inactive, KCNQ1 block inactive, KCNK9 inh inactive, hERG rescue 64* and Kir21 inh 0.81.
COc1ccc(C2=CCC3CCCCN3C2)cc1OC (configuration not stated) was read as KCNK3 block inactive.
`O=C1/C(=C\c2ccc(O)c(O)c2)C(c2ccccc2)=NN1c1ccccc1` gave KCNQ1 act inactive, KCNK3 block inactive, KCNQ1 block 6*, KCNK9 inh inactive, hERG rescue -29 and Kir21 inh -2.6.
O=C(c1ccco1)N1CCN(C(=O)c2ccc(-c3ccccc3Cl)o2)CC1 was read as KCNK3 block inactive.
